# Experimental data from different studies.
# Each line is one published result; the experiments were not run side by side.
# Target: Mitogen-activated protein kinase kinase kinase kinase 3 (MAP4K3, Homo sapiens, UniProt Q8IVH8)
# Residues used in one study (Q8IVH8 1-894): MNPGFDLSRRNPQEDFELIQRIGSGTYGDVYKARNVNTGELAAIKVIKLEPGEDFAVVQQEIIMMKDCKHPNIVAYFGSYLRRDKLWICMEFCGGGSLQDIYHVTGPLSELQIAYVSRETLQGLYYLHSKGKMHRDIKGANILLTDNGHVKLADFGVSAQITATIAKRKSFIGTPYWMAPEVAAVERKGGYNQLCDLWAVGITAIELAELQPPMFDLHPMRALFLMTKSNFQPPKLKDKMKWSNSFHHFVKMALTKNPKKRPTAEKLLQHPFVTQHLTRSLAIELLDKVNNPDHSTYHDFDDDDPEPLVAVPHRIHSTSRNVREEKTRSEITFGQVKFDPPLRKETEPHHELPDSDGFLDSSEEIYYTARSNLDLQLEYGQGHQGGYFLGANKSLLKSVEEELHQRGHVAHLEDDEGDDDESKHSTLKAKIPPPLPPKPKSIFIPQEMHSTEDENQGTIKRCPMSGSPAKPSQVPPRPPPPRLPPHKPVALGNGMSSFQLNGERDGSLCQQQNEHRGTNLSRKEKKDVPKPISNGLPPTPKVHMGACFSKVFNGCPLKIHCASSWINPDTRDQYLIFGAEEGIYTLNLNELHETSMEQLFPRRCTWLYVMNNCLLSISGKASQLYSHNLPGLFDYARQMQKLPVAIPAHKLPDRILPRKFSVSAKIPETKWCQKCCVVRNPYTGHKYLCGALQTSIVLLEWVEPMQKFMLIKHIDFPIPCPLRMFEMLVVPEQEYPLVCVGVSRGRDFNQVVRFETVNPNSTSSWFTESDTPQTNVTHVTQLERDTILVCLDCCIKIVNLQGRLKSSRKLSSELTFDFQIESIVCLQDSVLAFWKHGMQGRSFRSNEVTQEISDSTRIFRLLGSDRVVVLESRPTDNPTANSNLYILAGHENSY
Structure (SMILES),assay,conditions,quantity,result
c1ccc(CNc2nc(N3CCOc4ccccc43)nc3c2CCCC3)cc1,"target engagement in cells, inhibitor, chemoproteomics",20 mM,inhibition,3.3%
O=C(Nc1cnn(-c2csc(C(=O)NC3COC3)c2)c1)Nc1c(F)cccc1Cl,"enzyme activity, inhibitor",5 µM,remaining activity,100%
Cc1ccc(C(=O)NCc2ccsc2)cc1C#Cc1cn(C(C)C)c2ncnc(N)c12,"enzyme activity, inhibitor",1 µM,activity vs control,54%
Nc1ncnc2occ(-c3ccc(NC(=O)Nc4cc(C(F)(F)F)ccc4F)cc3)c12,"cell-free assay, inhibitor",20 µM,remaining signal,0.8%
CN1CC(Oc2cnc(C#N)cc2-c2ccn3nc(NC(=O)C4CC4)cc3c2)C1,"enzyme activity, inhibitor",1 µM,inhibition,-4%
CCCCNc1ncc2c(-c3ccc(F)cc3)nn(C[C@H]3CC[C@H](N)CC3)c2n1,"target engagement in cells, inhibitor, chemoproteomics",20 mM,inhibition,44.6%
COc1cc(/C=C/C(=O)CC(=O)/C=C/c2ccc(O)c(OC)c2)ccc1O,"enzyme activity, inhibitor",1 µM,activity vs control,87%
Cc1ccc(C(=O)Nc2ccc(CN3CCN(C)CC3)c(C(F)(F)F)c2)cc1C#Cc1cnc2cccnn12,"enzyme activity, inhibitor",23.5 nM,remaining activity,89%
COc1cc(Nc2cnc(C#N)c(O[C@H](C)CN(C)C)n2)ncc1-c1cnn(C)c1,"enzyme activity, inhibitor, radiometric",1 µM,remaining activity,45%
CCCCN(CCCC)C(=O)CN1C[C@H](c2cc(OC)c3c(c2)OCO3)[C@@H](C(=O)O)[C@@H]1CC(C)(C)CCC,"cell-free assay, competition with immobilised ligand",1 µM,remaining binding,100%
COc1cc(Cl)c(C(=O)N[C@@H](CN[C@H]2CC[C@@H](N)CC2)Cc2ccc(C#N)cc2)cc1-c1ccc(CN[C@H](C)c2ccc(C)cc2)o1,"enzyme activity, inhibitor",1 µM,remaining activity,98%
CC(=O)c1c(NS(C)(=O)=O)c2cc(-c3ccc(Cl)cc3)c(-c3ccc(Cl)cc3Cl)nc2n(C)c1=O,"cell-free assay, competition with immobilised ligand",1 µM,remaining binding,99%
FC(F)(F)Oc1cccc(-c2cnc3ccc(-c4ccncc4)nn23)c1,"enzyme activity, inhibitor, radiometric",1 µM,activity vs control,54%
Cc1sc(C(=O)NC2COC2)cc1-n1cc(NC(=O)Nc2c(F)cccc2Cl)cn1,"enzyme activity, inhibitor",10 µM,remaining activity,118%
CNC(=O)c1ccc(Nc2ncc(C(F)(F)F)c(NCc3nccnc3N(C)S(C)(=O)=O)n2)cc1,"cell-free assay, competition with immobilised ligand",0.1 µM,remaining binding,95%
